According to publication PMC3406685 (The Journal of Biological Chemistry, 2012):
“Also recorded” adds a separate entry of the source.

Legend:
α2β1 = conditions: cited from earlier work; for affinity for the α2 I domain, in words: ref [39], [46]; for affinity for α2β1, in words: ref [37], [38]
PC12 cells (α1β1) = assay: Real-time PC12 cell adhesion using xCELLigence; format: cell-based, rat; conditions: for PC12 cell adhesion (cell index), in words: […] 10^4 cells/well, 2 mM Mg^2+; for PC12 cell adhesion (cell index), in words / PC12 cell adhesion in presence of EDTA: 2 h; for PC12 cell adhesion in presence of EDTA: 2 mM EDTA; for PC12 cell adhesion relative to II-27: Mg^2+, % of the level attained with II-27, four independent experiments
[1] = tested on: α1β1-expressing Rugli cells; conditions: ref [54]; cited from earlier work
[2] = tested on: recombinant human α2 I domain; assay: SPBA, wild-type α2 I domain to coated peptides; format: binding; conditions: 0.1 μg protein/well, four independent experiments
[3] = tested on: C2C12-α2^+ cells (human α2β1); assay: Real-time adhesion of C2C12-α2^+ cells; format: cell-based, mouse cells expressing human α2β1; conditions: xCELLigence; 25,000 cells/well, 2 h; GPP10 control
[4] = tested on: parental C2C12 cells lacking collagen-binding integrins; assay: Adhesion of parental C2C12 cells; format: cell-based, mouse; conditions: real-time adhesion, GPP10 control
[5] = tested on: C2C12-α11^+ cells (human α11β1); assay: Real-time adhesion of C2C12-α11^+ cells; format: cell-based, mouse cells expressing human α11β1; conditions: xCELLigence; 25,000 cells/well, 2 h; GPP10 control
α1β1 = conditions: cited from earlier work; for preference of α1β1 and α10β1 among collagens, in words: ref [28], [29]
[6] = tested on: recombinant human α1 I domain; assay: Solid-phase binding assay; conditions: conclusion from all data together
Rugli cells (α1β1) = assay: Real-time Rugli cell adhesion; format: cell-based, rat; conditions: xCELLigence
[7] = tested on: constitutively active E318W α2 I domain; assay: SPBA, constitutively active E318W α2 I domain to coated peptides; format: binding; conditions: 0.1 μg protein/well, four independent experiments
How it was run: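 GST-tagged I domain (0.1 μg/well) added to triple-helical peptides coated at 10 μg/ml (1 h, 22 °C), blocked 1 h with TBS/50 mg/ml BSA. Binding 1 h at room temperature in TBS/1 mg/ml BSA with 2 mM MgCl₂ or EDTA. Detected with HRP anti-GST (1:10,000, 1 h) and TMB colour. Mean ± S.E. of four independent experiments, each in triplicate.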

[8] = tested on: constitutively active E317W α1 I domain; assay: SPBA, constitutively active E317W α1 I domain to coated peptides; format: binding; conditions: 0.1 μg protein/well, four independent experiments

For GROGER, the “affinity for the α2 I domain, in words” value (α2β1) is given as “high or moderate affinity motifs for the α2 I domain” and the “PC12 cell adhesion (cell index), in words” value (PC12 cells (α1β1); xCELLigence) is given as “only slight activity”.
For GFPGER, the “affinity for the α2 I domain, in words” value (α2β1) is listed as “high or moderate affinity motifs for the α2 I domain”, the “PC12 cell adhesion (cell index), in words” value (PC12 cells (α1β1); xCELLigence) is listed as “weak binding (lower compared with GFOGER)” and the “ligand quality for α1β1-expressing Rugli cells, in words” value [1] is listed as “poor ligand for α1β1-expressing Rugli cells”.
For GKOGDQGVOGEAGAO [II-27-C], the “adhesion of wild-type α2 I domain, in words” value [2] was “did not bind”, the “C2C12-α2^+ cell adhesion, in words” value [3] was “None of these cells showed any specific binding” and the “parental C2C12 cell adhesion, in words” value [4] was “None of these cells showed any specific binding”. For the same compound, the “PC12 cell adhesion in presence of EDTA” value (PC12 cells (α1β1); xCELLigence) was “no adhesion was observed in the presence of EDTA”, the “PC12 cell adhesion relative to II-27” value (PC12 cells (α1β1); xCELLigence) was ~40% and the “PC12 cell adhesion (cell index), in words” value (PC12 cells (α1β1); xCELLigence) was “no greater than to GVOGEA”. For the same compound, the “C2C12-α11^+ cell adhesion, in words” value [5] was “None of these cells showed any specific binding”.
In the case of collagen VI: collagen type VI, the “preference of α1β1 and α10β1 among collagens, in words” value (α1β1) is given as “preferentially bind collagen types IV and VI over fibrillar collagens”.
For GLSGER, the “affinity for α2β1, in words” value (α2β1) is listed as “intermediate or low affinity, which increased upon cell activation”.
For GDQGVOGEAGAO [II-27-B], the “adhesion of wild-type α2 I domain, in words” value [2] was “did not bind”, the “C2C12-α2^+ cell adhesion, in words” value [3] was “None of these cells showed any specific binding” and the “parental C2C12 cell adhesion, in words” value [4] was “None of these cells showed any specific binding”. The “PC12 cell adhesion in presence of EDTA” value (PC12 cells (α1β1); xCELLigence) was “no adhesion was observed in the presence of EDTA”, the “PC12 cell adhesion relative to II-27” value (PC12 cells (α1β1); xCELLigence) was ~40% and the “C2C12-α11^+ cell adhesion, in words” value [5] was “None of these cells showed any specific binding”.
In the case of “collagen IV: monomeric pepsin-digested human collagen IV (C-5533) [reference compound]”, the “preference of α1β1 and α10β1 among collagens, in words” value (α1β1) is given as “preferentially bind collagen types IV and VI over fibrillar collagens” and the “affinity of α1β1 for collagen IV, in words” value (α1β1; ref [30]) is given as “high affinity”.
For GQRGER, the “affinity for α2β1, in words” value (α2β1) is given as “intermediate or low affinity, which increased upon cell activation”.
In the case of GPOGPOGEGGKOGDQGVOGEAGAOGV [II-27], the “adhesion of wild-type α2 I domain, in words” value [2] is reported as “did not bind”, the “overall α1β1 recognition / selectivity, in words” value [6] is reported as “new α1β1-binding activity” and the “C2C12-α2^+ cell adhesion, in words” value [3] is reported as “None of these cells showed any specific binding; also recorded: did not bind”. The “parental C2C12 cell adhesion, in words” value [4] was “None of these cells showed any specific binding”, the “Rugli cell adhesion without activation, in words” value (Rugli cells (α1β1); control Rugli cells) was “moderate ligand for α1β1” and the “adhesion of active E318W α2 I domain, in words” value [7] was “E317W but not E318W bound strongly”. For the same compound, the “Increase of PC12 cell binding upon substitution of Mg^2+ with Mn^2+” value (PC12 cells (α1β1); real-time binding assay, Mn^2+ vs Mg^2+ (data not shown)) was 65%, the “PC12 cell adhesion, comparison of selected peptides (Fig. 7)” value (PC12 cells (α1β1); xCELLigence, 25,000 cells/well, mean cell index after 2 h, three experiments) was “bound most strongly to III-7 and then to II-27 and II-28” and the “adhesion of active E317W α1 I domain, in words” value [8] was “E317W but not E318W bound strongly”. For the same compound, the “C2C12-α11^+ cell adhesion, in words” value [5] was “None of these cells showed any specific binding; also recorded: did not bind”.
In the case of GAOGER, the “PC12 cell adhesion (cell index), in words” value (PC12 cells (α1β1); xCELLigence) is reported as “Moderate binding”.
With `CCCCCCCCCCCCCC(=O)O[C@@H]1[C@@H](C)[C@@]2(O)[C@@H](C=C(CO)C[C@]3(O)C(=O)C(C)=C[C@@H]23)[C@@H]2C(C)(C)[C@]12OC(C)=O` [PMA, phorbol 12-myristate 13-acetate, reference compound] the “Effect of PMA treatment on Rugli cell adhesion” value (Rugli cells (α1β1); 1 μM PMA, 30 min) was “increased both the rate of onset of adhesion and the peak cell index”.
In the case of GFPGEN, the “α1β1 selectivity / α1 I domain affinity, in words” value (α1β1; expressed within Streptococcus pyogenes collagen-like molecules, ref [40]) is given as “selective ligand for α1β1; also recorded: higher affinity for the α1 I domain compared with GFPGER”.
In the case of GMOGER, the “affinity for the α2 I domain, in words” value (α2β1) is listed as “high or moderate affinity motifs for the α2 I domain” and the “PC12 cell adhesion (cell index), in words” value (PC12 cells (α1β1); xCELLigence) is listed as “Moderate binding”.
In the case of GLOGER, the “affinity for the α1 I domain versus α2 I domain, in words” value (α1β1; ref [37], [38]) is given as “relatively higher affinity for the α1 I domain than for the α2 I domain”.
For GSOGEN, the “overall α1β1 recognition / selectivity, in words” value [6] was “displays little activity”.
In the case of GASGER, the “affinity for α2β1, in words” value (α2β1) is listed as “intermediate or low affinity, which increased upon cell activation”.
In the case of GLOGEA, the “affinity for the α2 I domain, in words” value (α2β1) is listed as “high or moderate affinity motifs for the α2 I domain”.
For GLKGEN, the “PC12 cell adhesion (cell index), in words” value (PC12 cells (α1β1); xCELLigence) was “only slight activity”.
